We go through 3 sequences from PMC6235538 (Science Advances, 2018).

Bridges are numbered along the chain shown (N, C = ends). Where no end group is shown, it is not given here.

The subject of test [1] is FL-BCRs on transduced Raji lymphoma cells. Kind of test: Surface staining of BCR-transduced Raji cells by biotinylated peptides. The following applies: synthetic biotinylated peptides, flow cytometry. The test is classed as binding, human. The essentials: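 Raji cells were lentivirally transduced with a lymphoma BCR scFv fused to a membrane-anchored human antibody Fc fragment, then FACS-sorted for BCR carriers. Cells were grown with 10% FBS, 10 mM Hepes, penicillin/streptomycin and 2 mM GlutaMAX. Surface staining used synthetic biotinylated peptides and an anti-IgG Fc antibody, read by flow cytometry. One Raji population served as the Fc-staining control.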

The subject of test [2] is cells from FL patient 4 biopsy. Kind of test: Flow cytometry staining of control biopsy cells. The test is classed as binding, human. The following applies: control biopsy sample. The essentials:
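Flow cytometry on control B cells from a lymphoma biopsy, stained with a synthetic biotinylated cyclic peptide ligand. B cells were gated with a B220-specific antibody. Bound peptide was detected with FITC-labelled streptavidin.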
In general terms: Flow cytometry measures light scatter and fluorescence of single cells or particles in a stream.

As for “CILDLPKFC (disulfide 1-9 (inferred)) [FL1]”, the “binding to BCRs on transduced Raji cells (in words)” value (“binding to BCRs” for short) in test [1] is recorded as “BCRs capable of binding to the peptides were present on these cells”. For the same sequence, in test [2], the “staining by the FL1 peptide (in words)” value is “did not demonstrate any significant staining”. As to “CMPHWQNHC (disulfide 1-9 (inferred)) [FL2]”, the “binding to BCRs” value in test [1] is recorded as “BCRs capable of binding to the peptides were present on these cells”. As to “CTTDQARKC (disulfide 1-9 (inferred)) [FL3]”, the “binding to BCRs” value in test [1] is listed as “BCRs capable of binding to the peptides were present on these cells”.
